The values that follow come from ChEMBL document CHEMBL1145172, “From the potent and selective mu opioid receptor agonist H-Dmt-d-Arg-Phe-Lys-NH(2) to the potent delta antagonist H-Dmt-Tic-Phe-Lys(Z)-OH” (J Med Chem, 2005).

The IC50 is the midpoint of a concentration-inhibition curve. Read a low IC50 as greater potency. By Ki is commonly meant a measure of affinity in units of concentration, obtained from inhibition or displacement.

Where a SMILES comes first, the peptide text is derived from it. [ ]: non-standard residue; d: D form. The star is where a group is joined. Dmt = Cc1cc(O)cc(C)c1C[C@H](N)C(=O)O; Tic = O=C(O)[C@@H]1Cc2ccccc2CN1; Cbz = O=C(OCc1ccccc1)*

The target of one test is Mu-type opioid receptor (Cavia porcellus, UniProt P97266). Put plainly: Agonist activity against mu opioid receptor of guinea pig ileum. The test is classed as functional, tissue-based. The method, boiled down:
(§1)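 Electrically stimulated isolated tissue: guinea pig ileum for μ and mouse vas deferens for δ. Agonist IC50 taken from dose–response curves. Values are mean ± SE from at least five fresh tissue samples.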

The nature of test [1]: Inhibition constant against synaptosomal Delta Opioid Receptor. Put shortly: (§2)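 Competitive binding on synaptosomal membranes from several separate preparations, run as independent duplicate assays with five to eight peptide doses each. Ki derived by the Cheng–Prusoff relation. Values reported as mean ± SE with n repetitions.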
A short description of test [2]: Inhibition constant against synaptosomal Mu opioid receptor. Put shortly:
as §2

In test [3] the target is T1, Delta-type opioid receptor (Mus musculus, UniProt P32300). In words: Agonistic activity against delta opioid receptor of mouse vas deferens assay. Format: functional, tissue-based. Put shortly:
as §1

Test [4] has as its target Opioid receptors; mu & delta (Homo sapiens) (UniProt P41143+P35372). Put plainly: Selectivity for synaptosomal Mu rather than Delta Opioid Receptors. Format: protein assay.
The target of test [5] is T1, Delta-type opioid receptor. Put plainly: Antagonist activity in mouse vas deferens assay. The test is classed as functional, tissue-based. The conditions noted are these: read-out: pA2 (converted). The method, boiled down: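 Electrically stimulated mouse vas deferens, with deltorphin C as the δ agonist. Antagonism expressed as pA2: the negative log of the molar antagonist concentration that doubles the agonist concentration needed to restore the original submaximal response.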

T1 sequence (P32300 whole entry): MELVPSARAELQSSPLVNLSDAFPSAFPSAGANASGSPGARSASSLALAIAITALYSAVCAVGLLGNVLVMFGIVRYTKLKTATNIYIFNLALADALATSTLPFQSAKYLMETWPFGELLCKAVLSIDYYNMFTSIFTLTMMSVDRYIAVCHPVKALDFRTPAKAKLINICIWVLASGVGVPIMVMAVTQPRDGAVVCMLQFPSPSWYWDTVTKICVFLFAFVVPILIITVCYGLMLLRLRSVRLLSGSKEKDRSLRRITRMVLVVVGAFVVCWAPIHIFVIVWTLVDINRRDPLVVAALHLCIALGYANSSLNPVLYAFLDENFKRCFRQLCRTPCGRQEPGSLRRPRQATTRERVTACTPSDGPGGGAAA
Sequence of Mu-type opioid receptor (P97266 whole entry): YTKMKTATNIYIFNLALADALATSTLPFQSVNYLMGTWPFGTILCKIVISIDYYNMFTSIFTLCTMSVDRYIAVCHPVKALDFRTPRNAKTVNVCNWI
Sequence of Opioid receptors; mu & delta (Homo sapiens) (P35372 whole entry, looked up): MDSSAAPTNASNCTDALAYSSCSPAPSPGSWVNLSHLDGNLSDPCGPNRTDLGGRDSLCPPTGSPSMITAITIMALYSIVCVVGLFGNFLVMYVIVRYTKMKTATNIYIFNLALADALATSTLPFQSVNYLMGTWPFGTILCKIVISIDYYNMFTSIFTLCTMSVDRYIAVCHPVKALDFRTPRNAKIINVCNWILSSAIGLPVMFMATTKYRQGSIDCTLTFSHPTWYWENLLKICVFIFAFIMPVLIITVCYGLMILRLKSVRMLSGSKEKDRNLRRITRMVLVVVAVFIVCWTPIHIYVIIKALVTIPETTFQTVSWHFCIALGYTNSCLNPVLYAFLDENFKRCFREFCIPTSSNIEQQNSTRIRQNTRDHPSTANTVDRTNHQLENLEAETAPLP
Sequence of Opioid receptors; mu & delta (Homo sapiens) (P41143 whole entry, looked up): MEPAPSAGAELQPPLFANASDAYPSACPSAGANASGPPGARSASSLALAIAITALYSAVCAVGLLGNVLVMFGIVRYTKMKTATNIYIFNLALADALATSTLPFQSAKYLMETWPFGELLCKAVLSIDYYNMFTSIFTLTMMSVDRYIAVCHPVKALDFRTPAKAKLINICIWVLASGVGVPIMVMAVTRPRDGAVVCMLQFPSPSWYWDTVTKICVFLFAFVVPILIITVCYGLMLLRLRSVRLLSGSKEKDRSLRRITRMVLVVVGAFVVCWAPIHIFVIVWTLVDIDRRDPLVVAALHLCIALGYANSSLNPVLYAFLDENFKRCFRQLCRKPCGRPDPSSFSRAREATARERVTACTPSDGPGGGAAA

Turning to `Cc1cc(O)cc(C)c1C[C@H](N)C(=O)N[C@H](CCC/N=C(/N)N[N+](=O)[O-])C(=O)N[C@@H](Cc1ccccc1)C(=O)N[C@@H](CCCCNC(=O)OCc1ccccc1)C(=O)O`, the values for the IC50 (on Mu-type opioid receptor; in test [3]) were 63 nM and 682 nM, respectively. The Ki is 47.6 nM in test [1] and 1.45 nM in test [2].

In the case of `Cc1cc(O)cc(C)c1C[C@H](N)C(=O)N[C@H](CCCN=C(N)N[N+](=O)[O-])C(=O)N[C@@H](Cc1ccccc1)C(=O)N[C@@H](CCCCNC(=O)OCc1ccccc1)C(N)=O`, the IC50 on Mu-type opioid receptor worked out at 0.509 nM; in test [3] it was 1.69 nM. Further, the Ki in test [1] amounted to 24.2 nM; in test [2], 0.15 nM.

Regarding `Cc1cc(O)cc(C)c1C[C@H](N)C(=O)N1Cc2ccccc2C[C@H]1C(=O)N[C@@H](Cc1ccccc1)C(=O)N[C@@H](CCCCNC(=O)OCc1ccccc1)C(N)=O` (H-[Dmt][Tic]FK(Cbz)-NH2), the IC50 on Mu-type opioid receptor is 1890 nM; in test [3] it was above 10000 nM. In test [4], the Selectivity was determined as 5. In addition, the inhibition constant Ki in test [1] turned out to be 0.23 nM; in test [2] it was 1.14 nM. The Kb in test [5] is 3.8 nM.

Consider `Cc1cc(O)cc(C)c1C[C@H](N)C(=O)N1Cc2ccccc2C[C@H]1C(=O)N[C@@H](Cc1ccccc1)C(=O)N[C@@H](CCCCNC(=O)OCc1ccccc1)C(=O)O` (H-[Dmt][Tic]FK(Cbz)-OH), for which the IC50 (at Mu-type opioid receptor; in test [3]) was above 10000 nM in each case. In addition, the Selectivity in test [4] came to 145. Also, in test [5], the Kb was 0.00372 nM.
